Laboratory results from ChEMBL document CHEMBL3244146, “Pyranenamines: a new series of antiallergic compounds” (1979).

Legend:
Type in all cases: functional
[1] = test system: Rattus norvegicus; assay: Antiallergic activity in rat assessed as inhibition of egg albumin-induced passive cutaneous anaphylaxis at 0.5 mg/kg, iv treated for 30 secs followed by egg albumin-challenge measured after 30 mins relative to control; conditions: 0.5 h
[2] = test system: Rattus norvegicus; assay: Antiallergic activity in iv dosed rat assessed as inhibition of egg albumin-induced passive cutaneous anaphylaxis treated for 30 secs followed by egg albumin-challenge measured after 30 mins; conditions: 0.5 h, read-out: ID50 (the source's name)
[3] = test system: Rattus norvegicus; assay: Antiallergic activity in rat assessed as inhibition of egg albumin-induced passive cutaneous anaphylaxis at 25 mg/kg, po treated for 15 mins followed by egg albumin-challenge measured after 30 mins relative to control
Outline: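 Oral PCA in rats: intradermal antiserum at four back sites (dose giving ~12×12 mm wheal), compound po 48 h later, 15 min before iv challenge with 0.5 mL saline containing 5 mg Evans blue plus 5 mg egg albumin; skin bluing read 30 min after challenge on two axes per wheal; six rats per dose versus ≥6 vehicle controls; percent inhibition from mean wheal size, one-sided t test.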

| Structure (SMILES) | inhibition in vivo at 0.5 mg/kg [1] [%] | ED50 [2] [mg/kg] | inhibition in vivo at 25 mg/kg [3] [%] |
| --- | --- | --- | --- |
| CC(=O)C1=C(O)/C(=C(\C)Nc2ccc(Br)cc2)C(=O)OC1=O | 0 | – | – |
| CC(=O)C1=C(O)/C(=C(\C)Nc2cccc(S(N)(=O)=O)c2)C(=O)OC1=O | 45 | – | – |
| CC(=O)C1=C(O)/C(=C(\C)Nc2ccc(S(N)(=O)=O)cc2)C(=O)OC1=O | 12 | – | – |
| CC(=O)C1=C(O)/C(=C(\C)Nc2ccccc2O)C(=O)OC1=O | – | 2.8 | -12 |
| CC(=O)C1=C(O)/C(=C(\C)Nc2cccc(O)c2)C(=O)OC1=O | – | 1.6 | 0 |
| CC(=O)Oc1ccc(N/C(C)=C2\C(=O)OC(=O)C(C(C)=O)=C2O)cc1 | 41 | – | – |
| CCC(=O)Oc1ccc(N/C(C)=C2\C(=O)OC(=O)C(C(C)=O)=C2O)cc1 | 16 | – | – |
| CCCC(=O)Oc1ccc(N/C(C)=C2\C(=O)OC(=O)C(C(C)=O)=C2O)cc1 | – | 1.5 | – |
| CCCCC(=O)Oc1ccc(N/C(C)=C2\C(=O)OC(=O)C(C(C)=O)=C2O)cc1 | 34 | – | 36 |
| CCCCCC(=O)Oc1ccc(N/C(C)=C2\C(=O)OC(=O)C(C(C)=O)=C2O)cc1 | – | 12.1 | – |
| CCCCCCC(=O)Oc1ccc(N/C(C)=C2\C(=O)OC(=O)C(C(C)=O)=C2O)cc1 | 21 | – | – |
| CC(=O)C1=C(O)/C(=C(\C)Nc2ccc(OC(=O)C(C)(C)C)cc2)C(=O)OC1=O | 3 | – | – |
| CC(=O)C1=C(O)/C(=C(\C)Nc2ccc(OC(N)=O)cc2)C(=O)OC1=O | 19 | – | – |
| CC(=O)C1=C(O)/C(=C(\C)Nc2ccc(OC(=O)NC3C=CC=CC=C3)cc2)C(=O)OC1=O | 22 | – | – |
| CC(=O)C1=C(O)/C(=C(\C)Nc2cccc(OCC(=O)O)c2)C(=O)OC1=O | 6 | – | – |
| CC(=O)C1=C(O)/C(=C(\C)Nc2ccc(OCC(=O)O)cc2)C(=O)OC1=O | – | 0.5 | 2 |
| CC(=O)C1=C(O)/C(=C(\C)Nc2ccc(S)cc2)C(=O)OC1=O | – | 1.9 | – |
| CC(=O)C1=C(O)/C(=C(\C)Nc2ccccc2N)C(=O)OC1=O | – | 27.5 | – |
| CC(=O)C1=C(O)/C(=C(\C)Nc2cccc(N)c2)C(=O)OC1=O | – | 0.3 | – |
| CNc1cccc(N/C(C)=C2\C(=O)OC(=O)C(C(C)=O)=C2O)c1 | -8 | – | – |
| CC(=O)C1=C(O)/C(=C(\C)Nc2ccc(N)cc2)C(=O)OC1=O | 58 | – | 23 |

| Structure (SMILES) | inhibition in vivo at 0.5 mg/kg [1] [%] | ED50 [2] [mg/kg] | inhibition in vivo at 25 mg/kg [3] [%] |
| --- | --- | --- | --- |
| CC(=O)C1=C(O)/C(=C(\C)Nc2cccc(NC(=N)NS(=O)(=O)c3ccc(C)cc3)c2)C(=O)OC1=O | 2 | – | – |
| CC(=O)C1=C(O)/C(=C(\C)Nc2cccc(NC(=N)N)c2)C(=O)OC1=O.O=[N+]([O-])O | – | 0.9 | -7 |
| CC(=O)C1=C(O)/C(=C(\C)Nc2ccccc2NC=O)C(=O)OC1=O | 52 | – | 31 |
| CC(=O)C1=C(O)/C(=C(\C)Nc2cccc(NC=O)c2)C(=O)OC1=O | 22 | – | – |
| CC(=O)C1=C(O)/C(=C(\C)Nc2ccc(NC=O)cc2)C(=O)OC1=O | 49 | – | -6 |
| CC(=O)Nc1ccccc1N/C(C)=C1\C(=O)OC(=O)C(C(C)=O)=C1O | -12 | – | – |
| CC(=O)C1=C(O)/C(=C(\C)Nc2cccc(NC(N)=O)c2)C(=O)OC1=O | 45 | – | 6 |
| CC(=O)C1=C(O)/C(=C(\C)Nc2ccc(NC(N)=O)cc2)C(=O)OC1=O | 38 | – | -17 |
| CCC(=O)Nc1cccc(N/C(C)=C2\C(=O)OC(=O)C(C(C)=O)=C2O)c1 | – | 0.2 | 70 |
| CCC(=O)Nc1ccc(N/C(C)=C2\C(=O)OC(=O)C(C(C)=O)=C2O)cc1 | – | 1.6 | – |
| CC(=O)C1=C(O)/C(=C(\C)Nc2cccc(NC(=O)C(C)C)c2)C(=O)OC1=O | 72 | – | 46 |
| CCCC(=O)Nc1cccc(N/C(C)=C2\C(=O)OC(=O)C(C(C)=O)=C2O)c1 | 58 | – | – |
| CC(=O)CCC(=O)Nc1cccc(N/C(C)=C2\C(=O)OC(=O)C(C(C)=O)=C2O)c1 | – | 0.4 | – |
| CC(=O)C1=C(O)/C(=C(\C)Nc2cccc(N3C(=O)CCC3=O)c2)C(=O)OC1=O | 22 | – | – |
| CC(=O)C1=C(O)/C(=C(\C)Nc2cccc(NS(C)(=O)=O)c2)C(=O)OC1=O | 28 | – | – |
| CC(=O)C1=C(O)/C(=C(\C)Nc2ccc(NS(C)(=O)=O)cc2)C(=O)OC1=O | 20 | – | – |
| CC(=O)C1=C(O)/C(=C(\C)Nc2cccc(NS(=O)(=O)c3ccccc3)c2)C(=O)OC1=O | – | 1.3 | 7 |
| CC(=O)C1=C(O)/C(=C(\C)Nc2ccc(NS(=O)(=O)c3ccccc3)cc2)C(=O)OC1=O | 4 | – | – |
| CC(=O)C1=C(O)/C(=C(\C)Nc2cccc(NS(N)(=O)=O)c2)C(=O)OC1=O | 45 | – | 13 |
| CC(=O)C1=C(O)/C(=C(\C)Nc2ccc(NS(N)(=O)=O)cc2)C(=O)OC1=O | – | 0.3 | 10 |
| CCOC(=O)Nc1cccc(N/C(C)=C2\C(=O)OC(=O)C(C(C)=O)=C2O)c1 | – | 0.4 | – |

| Structure (SMILES) | inhibition in vivo at 0.5 mg/kg [1] [%] | ED50 [2] [mg/kg] | inhibition in vivo at 25 mg/kg [3] [%] |
| --- | --- | --- | --- |
| CC(=O)NCc1cccc(N/C(C)=C2\C(=O)OC(=O)C(C(C)=O)=C2O)c1 | 4 | – | – |
| CC(=O)C1=C(O)/C(=C(\C)Nc2cccc(C(N)=O)c2)C(=O)OC1=O | -16 | – | – |
| CNC(=O)c1cccc(N/C(C)=C2\C(=O)OC(=O)C(C(C)=O)=C2O)c1 | 24 | – | – |
| CCNC(=O)c1cccc(N/C(C)=C2\C(=O)OC(=O)C(C(C)=O)=C2O)c1 | -4 | – | – |
| CC(=O)C1=C(O)/C(=C(\C)Nc2cccc(C(=O)N(C)C)c2)C(=O)OC1=O | 10 | – | – |
| CC(=O)C1=C(O)/C(=C(\C)Nc2cccc(C(=O)NC3C(=O)NC(=O)NC3=O)c2)C(=O)OC1=O | 39 | – | – |
| CNc1cc(N/C(C)=C2\C(=O)OC(=O)C(C(C)=O)=C2O)ccc1O | -6 | – | – |
| CC(=O)NCc1cc(N/C(C)=C2\C(=O)OC(=O)C(C(C)=O)=C2O)ccc1O | 1 | – | – |
| CC(=O)C1=C(O)/C(=C(\C)Nc2ccc3oc(C)nc3c2)C(=O)OC1=O | 13 | – | – |
| COc1ccc(N/C(C)=C2\C(=O)OC(=O)C(C(C)=O)=C2O)cc1NC(C)=O | 27 | – | – |
| CNC(=O)c1cc(N/C(C)=C2\C(=O)OC(=O)C(C(C)=O)=C2O)ccc1O | 38 | – | – |
| CC(=O)C1=C(O)/C(=C(\C)Nc2ccc(O)c(NS(C)(=O)=O)c2)C(=O)OC1=O | 38 | – | – |
| CC(=O)C1=C(O)/C(=C(\C)Nc2cc(C(F)(F)F)cc(C(F)(F)F)c2)C(=O)OC1=O | 14 | – | – |
| CC(=O)C1=C(O)/C(=C(\C)Nc2cc(NS(=O)(=O)c3ccccc3)cc(NS(=O)(=O)c3ccccc3)c2)C(=O)OC1=O | -9 | – | – |
| CC(=O)C1=C(O)/C(=C(\C)Nc2c(O)cccc2O)C(=O)OC1=O | -22 | – | – |
| CC(=O)Nc1ccc(O)c(N/C(C)=C2\C(=O)OC(=O)C(C(C)=O)=C2O)c1 | 40 | – | 4 |
| CC(=O)C1=C(O)/C(=C(\C)N2CCOCC2)C(=O)OC1=O | 2 | – | – |
| CC(=O)c1c(O)oc(=O)c(C(C)=O)c1O | – | 14 | – |
| CCCCCC(=O)c1c(O)oc(=O)c(C(=O)CCCCC)c1O | – | 6 | – |
